{"data": "Measurements from different studies", "target": "Acetylcholinesterase (ACHE, Homo sapiens, UniProt P22303)", "action": "inhibitor", "note": "Lines come from different studies, so protocols differ."}
{"SMILES": "O=C(NCCN1CCCCC1)c1ccc(Cl)cc1", "effect on": "enzyme activity", "method": "Ellman", "IC50 [µM]": 46}
{"SMILES": "CCN(CC)c1ccc(C=NNC(=O)c2ccc(F)cc2)c(OS(=O)(=O)c2ccc(OC)cc2)c1", "effect on": "enzyme activity", "method": "Ellman", "IC50 [µM]": 0.0837}
{"SMILES": "COC(=O)c1cc(N(C)C(=O)c2ccn3ncc(-c4ccc(C(=O)O)cc4)c3c2)ccc1Cl", "effect on": "cell-free assay", "IC50 [µM]": "> 30"}
{"SMILES": "O=[N+]([O-])c1c[nH]c(-c2n[nH]c(=S)n2/N=C/c2ccc(Cl)c([N+](=O)[O-])c2)c1", "effect on": "enzyme activity", "method": "Ellman", "IC50 [µM]": 13.2}
{"SMILES": "COc1cccc(C=NNC(=O)c2cc(-c3cn(C)c4ccccc34)on2)c1OC", "effect on": "enzyme activity", "IC50 [µM]": "> 100"}
{"SMILES": "O=[N+]([O-])c1c[nH]c(-c2n[nH]c(=S)n2/N=C/c2ccc(C(F)(F)F)cc2)c1", "effect on": "enzyme activity", "method": "Ellman", "IC50 [µM]": 5.1}
{"SMILES": "COc1ccc(S(=O)(=O)Oc2cccc(C=NNC(=O)c3ccc(F)cc3)c2)cc1", "effect on": "enzyme activity", "method": "Ellman", "IC50 [µM]": 0.0895}
{"SMILES": "O=[N+]([O-])c1c[nH]c(-c2n[nH]c(=S)n2/N=C/c2ccc(F)cc2O)c1", "effect on": "enzyme activity", "method": "Ellman", "IC50 [µM]": 7.1}
{"SMILES": "C#CCN(C)CCCCOc1cccc(CN(C)c2c3c(nc4ccccc24)CCCC3)c1", "effect on": "enzyme activity", "method": "Ellman", "IC50 [µM]": 6.09}
{"SMILES": "O=[N+]([O-])c1c[nH]c(-c2n[nH]c(=S)n2/N=C/c2ccc(Br)c(Br)c2)c1", "effect on": "enzyme activity", "method": "Ellman", "IC50 [µM]": 27.1}
{"SMILES": "Cn1cc(-c2cc(C(=O)NN=Cc3cccc([N+](=O)[O-])c3)no2)c2ccccc21", "effect on": "enzyme activity", "IC50 [µM]": 45.6}
{"SMILES": "COc1ccccc1C(=O)NCCN1CCCCC1", "effect on": "enzyme activity", "method": "Ellman", "IC50 [µM]": 4.7}
{"SMILES": "COc1ccc(OC)c(C=NNC(=O)c2cc(-c3cn(C)c4ccccc34)on2)c1", "effect on": "enzyme activity", "IC50 [µM]": "> 100"}
{"SMILES": "C#CCN(C)CCCCCCCCOc1cccc(CN(C)c2c3c(nc4ccccc24)CCCC3)c1", "effect on": "enzyme activity", "method": "Ellman", "IC50 [µM]": 4.33}
{"SMILES": "O=[N+]([O-])c1c[nH]c(-c2n[nH]c(=S)n2/N=C/c2ccc(Oc3ccccc3)cc2)c1", "effect on": "enzyme activity", "method": "Ellman", "IC50 [µM]": 19.3}
{"SMILES": "C#CCN(C)CCOc1cccc(CN(C)c2c3c(nc4ccccc24)CCCC3)c1", "effect on": "enzyme activity", "method": "Ellman", "IC50 [µM]": 4.21}
{"SMILES": "Cn1cc(-c2cc(C(=O)NN=Cc3cccc(Br)c3)no2)c2ccccc21", "effect on": "enzyme activity", "IC50 [µM]": "> 100"}
{"SMILES": "COc1ccc(C(=O)NCCN2CCCCC2)cc1", "effect on": "enzyme activity", "method": "Ellman", "IC50 [µM]": 5.6}
{"SMILES": "COc1ccc(S(=O)(=O)Oc2ccc(C=NNC(=O)c3ccc(F)cc3)cc2OC)cc1", "effect on": "enzyme activity", "method": "Ellman", "IC50 [µM]": 0.0614}
{"SMILES": "C#CCN(C)CCCCCOCc1ccc(CN(C)c2c3c(nc4ccc(C)cc24)CCCC3)cc1", "effect on": "enzyme activity", "method": "Ellman", "IC50 [µM]": 13.4}
{"SMILES": "O=C(NCCN1CCCCC1)c1ccccc1Cl", "effect on": "enzyme activity", "method": "Ellman", "IC50 [µM]": 0.09}
